# Assay results gathered from unrelated publications.
# Each line is one published result; the experiments were not run side by side.
# Target: Tyrosine-protein kinase Lyn (LYN, Homo sapiens, UniProt P07948)
SMILES,observed,mode,method,concentration,measurement,value
CC(C)(C)c1cc(C=C(C#N)C#N)cc(Br)c1O,enzyme activity,inhibitor,,0.5 µM,remaining activity,74.1%
Cn1cc(-c2cc(F)cc(N3CCn4c(cc5c4CCCC5)C3=O)c2CO)cc(Nc2ccc(N3CCN(C4COC4)CC3)cn2)c1=O,enzyme activity,inhibitor,,0.1 µM,inhibition,12%
N#CC1(c2ccccn2)CCN(Cc2cc(C(=O)O)c(=O)n3ccccc23)CC1,cell-free assay,,competition with immobilised ligand,1 µM,remaining binding,100%
Cc1nn(C)cc1-c1nc2c(N3CCN(Cc4ccc(Cl)cc4)CC3)c(Cl)cnc2[nH]1,binding,,competition with immobilised ligand,1 µM,remaining binding,86%
COc1ncccc1-c1cnn2ccc(N3CCN(C(=O)OC(C)C)CC3)nc12,binding,,competition with immobilised ligand,1 µM,remaining binding,79%
O=C(Nc1cccnn1)N1CCN([C@@H]2CCOc3cc(C(F)(F)F)ccc32)CC1,enzyme activity,inhibitor,,20 µM,inhibition,-4%
O=c1[nH]c2ccccc2n1C1CCN(Cc2ccc(-c3[nH]c4cc5ncnc5cc4nc3-c3ccccc3)cc2)CC1,enzyme activity,,,0.5 µM,remaining activity,102%
Cc1ncc(C)n2nc(/C=C/c3nc(N4CCCC4)cc(N4CCOCC4)n3)nc12,enzyme activity,inhibitor,,10 µM,inhibition,-13%
Cn1cncc1[C@](O)(COc1ccc(C#N)cc1-c1ccc(OC(F)(F)F)cc1)c1ccc(C#N)cc1,cell-free assay,,competition with immobilised ligand,1 µM,remaining binding,90%
